Calls of active or inactive are those of the source. No cut-off for these calls is given here.
Legend:
[1] = molecular target: T1, Androgen receptor (Homo sapiens) (UniProt P10275); assay: Displacement of [3H]R1881 from androgen receptor in human LNCAP cells at 1 uM after 24 hrs by liquid scintillation counting; format: cell-based
T1 sequence (whole entry): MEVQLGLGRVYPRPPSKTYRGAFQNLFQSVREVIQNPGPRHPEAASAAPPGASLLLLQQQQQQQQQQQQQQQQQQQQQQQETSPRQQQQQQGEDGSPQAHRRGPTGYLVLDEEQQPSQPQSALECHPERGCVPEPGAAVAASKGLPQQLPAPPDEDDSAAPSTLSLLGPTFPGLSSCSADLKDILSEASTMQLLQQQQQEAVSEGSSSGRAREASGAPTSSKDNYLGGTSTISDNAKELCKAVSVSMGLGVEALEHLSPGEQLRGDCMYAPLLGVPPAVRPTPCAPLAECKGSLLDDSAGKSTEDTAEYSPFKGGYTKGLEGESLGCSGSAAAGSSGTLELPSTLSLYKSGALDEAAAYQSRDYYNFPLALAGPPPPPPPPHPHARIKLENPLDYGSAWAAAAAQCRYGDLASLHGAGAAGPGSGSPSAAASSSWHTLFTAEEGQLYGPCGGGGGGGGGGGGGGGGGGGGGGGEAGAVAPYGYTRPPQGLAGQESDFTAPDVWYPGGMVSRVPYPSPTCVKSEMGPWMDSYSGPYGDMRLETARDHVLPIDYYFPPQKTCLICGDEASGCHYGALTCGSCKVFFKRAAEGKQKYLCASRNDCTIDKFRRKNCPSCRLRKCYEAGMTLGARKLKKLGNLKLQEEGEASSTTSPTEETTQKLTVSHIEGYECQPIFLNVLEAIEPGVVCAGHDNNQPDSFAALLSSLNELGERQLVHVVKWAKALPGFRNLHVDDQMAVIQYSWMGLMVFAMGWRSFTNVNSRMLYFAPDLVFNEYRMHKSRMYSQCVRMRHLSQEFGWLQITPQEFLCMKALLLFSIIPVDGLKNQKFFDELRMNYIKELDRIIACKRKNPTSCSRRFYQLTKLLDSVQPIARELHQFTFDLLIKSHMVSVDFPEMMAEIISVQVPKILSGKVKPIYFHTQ

[2] = molecular target: T1, Androgen receptor (Homo sapiens); assay: Displacement of [3H]R1881 from androgen receptor in human LNCAP cells at 2 uM after 24 hrs by liquid scintillation counting; format: cell-based
[3] = molecular target: T1, Androgen receptor (Homo sapiens); assay: Effect on nuclear import of wild-type human androgen receptor expressed in COS7 cells at 10 uM after 1 hr by immunofluorescence analysis; format: cell-based; conditions: COS-7
Procedure, shortened: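 Cos-7 cells on coverslips made quiescent, transfected with 1 μg pSG5-hAR, then stimulated with 10 nM R1881 for 60 min ± compounds. AR detected by immunofluorescence with anti-C19 antibody and Texas red secondary; nuclei stained with Hoechst.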

LNCaP [4] = assay: Inhibition of R1881-induced DNA synthesis in human LNCAP cells at 10 to 20 uM after 18 hrs by BrdU incorporation assay; format: functional, cell-based
Procedure, shortened: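 Quiescent LNCaP cells on coverslips treated 18 h with 10 nM R1881 ± compound (10 or 20 μM), then pulsed with 100 μM BrdU. Incorporation scored by anti-BrdU immunofluorescence as % of total nuclei.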

LNCaP [5] = assay: Inhibition of R1881-induced migration of human LNCAP cells at 10 uM by transwell assay; format: functional, cell-based
Procedure, shortened: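 Quiescent LNCaP cells on collagen-coated transwell filters, 24 h after seeding, treated with 10 nM R1881 ± 10 μM compound. Migrated cells stained with Hoechst and counted by fluorescence microscopy; data given as relative increase in migrated cells.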

LNCaP [6] = assay: Inhibition of R1881-induced migration of human LNCAP cells at 10 uM after 24 hrs by wound-healing assay; format: functional, cell-based
Procedure, shortened: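 Confluent quiescent LNCaP monolayers scratched, washed, and given 10 nM R1881 ± 10 μM compound for 24 h. Wound closure assessed from phase-contrast images; four experiments.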

LNCaP [7] = assay: Effect on cell migration in serum-stimulated human LNCAP cells by transwell assay; format: ADME, cell-based
[8] = Inhibition of R1881-induced DNA synthesis in Androgen receptor-negative human DU145 cells at 10 to 20 uM after 18 hrs by BrdU incorporation assay; format: cell-based; conditions: du-145, 18 h
LNCaP [9] = assay: Growth inhibition of human LNCAP cells expressing mutant androgen receptor after 144 hrs by SRB assay; format: cell-based; conditions: Homo sapiens, LNCaP, read-out: GI50
Procedure, shortened: (§1)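 Cells exposed for 144 h starting 24 h after seeding, 5000 cells/well. SRB assay with OD read at 490 nm. Growth inhibition calculated as (ODtreated−ODzero)/(ODcontrol−ODzero)×100; OD below ODzero counted as cell killing. Octuplicate wells, three independent experiments; IG50 and LC50 taken from this calculation.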

[10] = Growth inhibition of human LNCaP-AR cells expressing wild-type androgen receptor after 144 hrs by SRB assay; format: functional; procedure, shortened: as §1
LNCaP [11] = assay: Growth inhibition of (R)-bicalutamide-resisitant human LNCAP cells after 144 hrs by SRB assay; format: functional; procedure, shortened: as §1
[12] = Growth inhibition of human VCaP cells after 144 hrs by SRB assay; format: functional; procedure, shortened: as §1
[13] = molecular target: T1, Androgen receptor (Homo sapiens); assay: Inhibition of androgen receptor in R1881-stimulated human LNCAP cells assessed as reduction in PSA mRNA level at 0.5 to 20 uM after 24 hrs by RT-PCR analysis; format: cell-based
[14] = molecular target: T1, Androgen receptor (Homo sapiens); assay: Inhibition of androgen receptor in human LNCAP cells assessed as reduction in PSA mRNA level at 0.5 to 20 uM after 24 hrs by RT-PCR analysis; format: cell-based
LNCaP [15] = assay: Inhibition of cell survival in (R)-bicalutamide-resisitant human LNCAP cells after 144 hrs by TUNEL assay; format: cell-based
Procedure, shortened: (§2)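 Cells treated 144 h starting 24 h after seeding. Fixed in 1% paraformaldehyde then 70% ethanol, labeled with TUNEL mix (TdT, FITC-dUTP) for 60 min at 37 °C, counterstained with propidium iodide/RNase, and analyzed by flow cytometry for % apoptotic cells. For LNCaP and LNCaP-AR, compounds at 20 μM, three independent experiments.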

[16] = Inhibition of cell survival in human VCaP cells after 144 hrs by TUNEL assay; format: cell-based; procedure, shortened: as §2
CWR22R = assay: Inhibition of cell survival in human CWR22Rv1 cells after 144 hrs by TUNEL assay; format: functional, cell-based; conditions: 22Rv1, 144 h
[17] = molecular target: T1, Androgen receptor (Homo sapiens); assay: Inhibition of androgen receptor in R1881-stimulated (R)-bicalutamide-resisitant human LNCAP cells assessed as reduction in PSA mRNA level at 20 uM after 24 hrs by RT-PCR analysis; format: cell-based
Procedure, shortened: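 LNCaP or LNCaP-Rbic cells (Rbic kept in 20 μM bicalutamide), 24 h after seeding, stimulated with 10 nM R1881 and treated 24 h with 10 or 20 μM compound. PSA mRNA measured by SYBR Green real-time RT-PCR in triplicate reactions, normalized to GAPDH and HPRT, expressed as fold over untreated. Two independent experiments.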

VCaP [18] = assay: Antitumor activity against human VCaP cells xenografted in CD-1 nu/nu mouse assessed as tumor regression at 10 mg/kg, po for 4 consecutive weeks starting on day 35 of tumor implantation measured after 100 days; format: functional, organism-based; design: dose 10 mg/kg
Procedure, shortened: (§3)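 Male CD-1 nu/nu mice, 5–6 weeks old, injected s.c. in the flank with 10⁶ VCaP cells in 50% Matrigel/50% serum-free medium. When tumors reached 50–100 mg, mice were randomized, 5 per group. Daily oral gavage at 10 mg/kg for 4 weeks in 80% PEG-400/20% Tween-80; controls got vehicle. Tumor weight from caliper (a×b²/2) three times weekly; body weight monitored.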

VCaP [19] = assay: Antitumor activity against human VCaP cells xenografted in CD-1 nu/nu mouse assessed as tumor regression at 10 mg/kg, po for 4 consecutive weeks starting on day 35 of tumor implantation measured after 60 days; format: functional, organism-based; design: dose 10 mg/kg; procedure, shortened: as §3
Mus musculus = assay: Toxicity in human VCaP cells xenografted CD-1 nu/nu mouse assessed as body weight loss at 10 mg/kg, po for 4 consecutive weeks starting on day 35 of tumor implantation measured up to 100 days; format: organism-based; design: dose 10 mg/kg, route oral; conditions: in vivo, 2400 h; procedure, shortened: as §3
[20] = Cytotoxicity against african green monkey COS7 cells; format: cell-based; conditions: chlorocebus aethiops, cos-7
LNCaP [21] = assay: Cytotoxicity against human LNCAP cells expressing mutant androgen receptor assessed as reduction in cell viability; format: cell-based
LNCaP [22] = assay: Induction of apoptosis in human LNCAP cells expressing mutant androgen receptor at 20 uM after 144 hrs by TUNEL assay; format: cell-based; procedure, shortened: as §2
LNCaP-AR = assay: Induction of apoptosis in human LNCaP-AR cells expressing wild-type androgen receptor at 20 uM after 144 hrs by TUNEL assay; format: functional; procedure, shortened: as §2
DU-145 = assay: Cytotoxicity against human DU145 cells after 144 hrs by SRB assay; format: cell-based; conditions: du-145, 144 h; procedure, shortened: as §1
[23] = Cytotoxicity against human PC3 cells after 144 hrs by SRB assay; format: cell-based; conditions: pc-3, 144 h; procedure, shortened: as §1

## N#Cc1ccc(C[C@](O)(CS(=O)(=O)c2ccc(F)cc2)C(=O)Nc2ccc(C#N)c(C(F)(F)F)c2)cc1
[1]
  inhibition: 60%
[2]
  inhibition: 65%
[3]
  Activity: inactive
LNCaP [4]
  inhibition: Active
LNCaP [5]
  inhibition: Active
LNCaP [6]
  inhibition: Active
LNCaP [7]
  Activity: Non-toxic
[8]
  Activity: Non-toxic
LNCaP [9]
  GI50: 1.6 µM
[10]
  GI50: 4.9 µM
LNCaP [11]
  GI50: 6.43 µM
[12]
  GI50: 1.42 µM
[13]
  inhibition: inactive
[14]
  inhibition: Active
LNCaP [15]
  Activity: Non-toxic
[16]
  Activity: Non-toxic
CWR22R
  IC50: 5 µM
[17]
  inhibition: Active
VCaP [18]
  Activity: Active
VCaP [19]
  Activity: Active
Mus musculus
  Activity: Non-toxic
[20]
  Activity: Non-toxic
LNCaP [21]
  Activity: Non-toxic
LNCaP [22]
  Activity: Non-toxic
LNCaP-AR
  Activity: inactive
DU-145
  Activity: Non-toxic
[23]
  Activity: Non-toxic

— ChEMBL document CHEMBL3351536, “A new avenue toward androgen receptor pan-antagonists: C2 sterically hindered substitution of hydroxy-propanamides” (J Med Chem, 2014)
